Experimental data from ChEMBL document CHEMBL1124186, “Synthesis and evaluation of tylosin-related macrolides modified at the aldehyde function: a new series of orally effective antibiotics” (1988).
Values after ≈ are worked out from the molar mass of the structure shown.

Assays:
Anaerococcus prevotii = assay: In vitro antimicrobial activity against anaerobic bacteria peptococcus prevoti 1281; type: functional
[1] = test system: Prevotella melaninogenica; assay: In vitro antimicrobial activity against anaerobic bacteria bacteroides melaninogenicus 2736; type: functional
[2] = test system: Fusobacterium necrophorum; assay: In vitro antimicrobial activity against anaerobic bacteria usobacterium necrophorum 6054A; type: functional
Phocaeicola vulgatus = assay: In vitro antimicrobial activity against anaerobic bacteria bacteroides vulgatus 1211; type: functional
Fusobacterium = assay: In vitro antimicrobial activity against anaerobic bacteria fusobacterium symbiosum 1470; type: functional
[3] = test system: Staphylococcus epidermidis; assay: In vitro antimicrobial activity against Staphylococcus epidermidis EPI1; type: functional
[4] = test system: Peptostreptococcus anaerobius; assay: In vitro antimicrobial activity against anaerobic bacteria eubacterium peptostreptococcus anaerobius 1428,; type: functional
Bacteroides fragilis [5] = assay: In vitro antimicrobial activity against anaerobic bacteria bacteroides fragilis 1877; type: functional
Eikenella corrodens = assay: In vitro antimicrobial activity against anaerobic bacteria bacteroides corrodens 1874; type: functional
[6] = In vitro antimicrobial activity against anaerobic bacteria peptostreptococcus intermedius 1264; type: functional
Bacteroides fragilis [7] = assay: In vitro antimicrobial activity against anaerobic bacteria bacteroides fragilis 111; type: functional
Mus musculus [8] = assay: Peripheral plasma levels in mice after oral administration of 100 mg/kg dose for 2 hr; type: functional, organism-based; parameters: dose 100 mg/kg
Outline: (§1)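 Mice were given the compound orally and sampled for peripheral plasma at each time point. Plasma was assayed microbiologically against Micrococcus luteus seeded in Antibiotic Medium 1. Inhibition zone sizes were read, and concentrations were calculated from each compound's own standard curve. Each value is the mean of five mice per time point.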

Mus musculus [9] = assay: Peripheral plasma levels in mice after oral administration of 100 mg/kg dose for 0.5 hr; type: functional, organism-based; parameters: dose 100 mg/kg; outline: as §1
Bacteroides fragilis [10] = assay: In vitro antimicrobial activity against anaerobic bacteria bacteroides fragilis 1936B,; type: functional
Streptococcus pyogenes [11] = assay: In vitro antimicrobial activity against Streptococcus pyogenes C203; type: functional
Cutibacterium acnes = assay: In vitro antimicrobial activity against anaerobic bacteria propionibacterium acnes 79; type: functional
[12] = test system: Prevotella melaninogenica; assay: In vitro antimicrobial activity against anaerobic bacteria bacteroides melaninogenicus 1856,; type: functional
Mus musculus [13] = assay: Peripheral plasma levels in mice after oral administration of 100 mg/kg dose for 0.25 hr; type: functional, organism-based; parameters: dose 100 mg/kg; outline: as §1
Mus musculus [14] = assay: Peripheral plasma levels in mice after oral administration of 50 mg/kg dose for 2 hr; type: functional, organism-based; parameters: dose 50 mg/kg; outline: as §1
Mus musculus [15] = assay: Peripheral plasma levels in mice after oral administration of 100 mg/kg dose for 4 hr; type: functional, organism-based; parameters: dose 100 mg/kg; outline: as §1
Mus musculus [16] = assay: Peripheral plasma levels in mice after oral administration of 50 mg/kg dose for 0.5 hr; type: functional, organism-based; parameters: dose 50 mg/kg; outline: as §1
Streptococcus pyogenes [17] = assay: In vivo effective dose against experimental infections in rodent caused by Streptococcus pyogenes C203 when administered sc; type: functional
[18] = test system: Bacteroides thetaiotaomicron; assay: In vitro antimicrobial activity against anaerobic bacteria bacteroides thetaiotaomicron 1438; type: functional
Clostridioides difficile = assay: In vitro antimicrobial activity against anaerobic bacteria Clostridium difficile 2994; type: functional
Clostridium septicum = assay: In vitro antimicrobial activity against anaerobic bacteria clostridium septicum 1128; type: functional
Collinsella aerofaciens = assay: In vitro antimicrobial activity against anaerobic bacteria eubacterium aerofaciens 1235; type: functional
Chlamydia trachomatis = assay: In vitro antimicrobial activity against chlamydia trachomatis.; type: functional
Staphylococcus aureus = assay: In vitro antimicrobial activity against Staphylococcus aureus X1; type: functional
Mus musculus [19] = assay: Peripheral plasma levels in mice after oral administration of 50 mg/kg dose for 0.25 hr; type: functional, organism-based; parameters: dose 50 mg/kg; outline: as §1
[20] = test system: Peptoniphilus asaccharolyticus; assay: In vitro antimicrobial activity against anaerobic bacteria peptococcus asaccharolyticus 1302; type: functional
Streptococcus pneumoniae [21] = assay: In vitro antimicrobial activity against Streptococcus pneumoniae; type: functional
Haemophilus influenzae = assay: In vitro antimicrobial activity against Haemophilus influenzae.; type: functional
Enterococcus faecium = assay: In vitro antimicrobial activity against Streptococcus faecium X66; type: functional, streptococcus fae-cium
Clostridium perfringens = assay: In vitro antimicrobial activity against anaerobic bacteria clostridium perfringens 81,; type: functional
Mus musculus [22] = assay: Peripheral plasma levels in mice after oral administration of 50 mg/kg dose for 1 hr; type: functional, organism-based; parameters: dose 50 mg/kg; outline: as §1
Mus musculus [23] = assay: Peripheral plasma levels in mice after oral administration of 100 mg/kg dose for 1 hr; type: functional, organism-based; parameters: dose 100 mg/kg; outline: as §1
Streptococcus pyogenes [24] = assay: In vivo effective dose against experimental infections in rodent caused by Streptococcus pyogenes C203 when administered orally; type: functional; conditions: po
Streptococcus pneumoniae [25] = assay: In vivo effective dose against experimental infections in mice Streptococcus pneumoniae park when administered orally; type: functional; conditions: po
Streptococcus pneumoniae [26] = assay: In vivo effective dose against experimental infections in mice Streptococcus pneumoniae park when administered sc; type: functional

SMILES: CC[C@H]1OC(=O)C[C@@H](O)[C@H](C)[C@@H](O[C@@H]2O[C@H](C)[C@@H](O[C@H]3C[C@@](C)(O)[C@@H](O)[C@H](C)O3)[C@H](N(C)C)[C@H]2O)[C@@H](CCCl)C[C@@H](C)C(=O)/C=C/C(C)=C/[C@@H]1CO[C@@H]1O[C@H](C)[C@@H](O)[C@@H](OC)[C@H]1OC
- MIC (Anaerococcus prevotii): 8 µg/mL (≈ 8.54 µM)
- MIC [1]: 2 µg/mL (≈ 2.14 µM)
- MIC [2]: > 128 µg/mL
- MIC (Phocaeicola vulgatus): 1 µg/mL (≈ 1.07 µM)
- MIC (Fusobacterium): 4 µg/mL (≈ 4.27 µM)
- MIC [3]: 1 µg/mL (≈ 1.07 µM)
- MIC [4]: 4 µg/mL (≈ 4.27 µM)
- MIC (Bacteroides fragilis [5]): 4 µg/mL (≈ 4.27 µM)
- MIC (Eikenella corrodens): 4 µg/mL (≈ 4.27 µM)
- MIC [6]: 64 µg/mL (≈ 68.3 µM)
- MIC (Bacteroides fragilis [7]): 8 µg/mL (≈ 8.54 µM)
- Concentration (Mus musculus [8]): 1.3 µg/mL
- Concentration (Mus musculus [9]): 8.8 µg/mL
- MIC (Bacteroides fragilis [10]): 4 µg/mL (≈ 4.27 µM)
- MIC (Streptococcus pyogenes [11]): 2 µg/mL (≈ 2.14 µM)
- MIC (Cutibacterium acnes): > 128 µg/mL
- MIC [12]: 2 µg/mL (≈ 2.14 µM)
- Concentration (Mus musculus [13]): 10 µg/mL
- Concentration (Mus musculus [14]): 0.5 µg/mL
- Concentration (Mus musculus [15]): 0.4 µg/mL
- Concentration (Mus musculus [16]): 1.9 µg/mL
- ED50 (Streptococcus pyogenes [17]): > 6.3 mg/kg
- MIC [18]: 2 µg/mL (≈ 2.14 µM)
- MIC (Clostridioides difficile): < 0.5 µg/mL
- MIC (Clostridium septicum): < 0.5 µg/mL
- MIC (Collinsella aerofaciens): 64 µg/mL (≈ 68.3 µM)
- MIC (Chlamydia trachomatis): 1 µg/mL (≈ 1.07 µM)
- MIC (Staphylococcus aureus): 1 µg/mL (≈ 1.07 µM)
- Concentration (Mus musculus [19]): 1.9 µg/mL
- MIC [20]: 32 µg/mL (≈ 34.2 µM)
- MIC (Streptococcus pneumoniae [21]): 32 µg/mL (≈ 34.2 µM)
- MIC (Haemophilus influenzae): > 128 µg/mL
- MIC (Enterococcus faecium): > 128 µg/mL
- MIC (Clostridium perfringens): < 0.5 µg/mL
- Concentration (Mus musculus [22]): 0.9 µg/mL
- Concentration (Mus musculus [23]): 3 µg/mL

SMILES: CC[C@H]1OC(=O)C[C@@H](O)[C@H](C)[C@@H](O[C@@H]2O[C@H](C)[C@@H](O)[C@H](N(C)C)[C@H]2O)[C@@H](CCOc2ccc(Oc3ccccc3)cc2)C[C@@H](C)C(=O)/C=C/C(C)=C/[C@@H]1CO[C@@H]1O[C@H](C)[C@@H](O)[C@@H](OC)[C@H]1OC
- ED50 (Streptococcus pyogenes [24]): 29 mg/kg
- MIC [3]: 0.5 µg/mL (≈ 0.531 µM)
- MIC (Streptococcus pyogenes [11]): 0.25 µg/mL (≈ 0.265 µM)
- ED50 (Streptococcus pyogenes [17]): > 10 mg/kg
- ED50 (Streptococcus pneumoniae [25]): 38 mg/kg
- ED50 (Streptococcus pneumoniae [26]): > 20 mg/kg
- MIC (Staphylococcus aureus): 0.5 µg/mL (≈ 0.531 µM)
- MIC (Streptococcus pneumoniae [21]): 0.25 µg/mL (≈ 0.265 µM)
- MIC (Haemophilus influenzae): 16 µg/mL (≈ 17 µM)
- MIC (Enterococcus faecium): 0.5 µg/mL (≈ 0.531 µM)
